Source: PubChem
TRPC4 block = inhibitors of mouse TRPC4 channel, primary screen, Fluo4 calcium, HEK293 TRPC4beta/mu-opioid cells | Short transient receptor potential channel 4 (Mus musculus), Q9QUQ5 | DAMGO-evoked Fluo4 calcium flux; stronger effect = lower value | B-score at 10 µM | 300,000 tested, 0.39% active | AID 2247, 2010;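 active = B-score over 3 SD under the library average, no early fluorescence shift, positive overall ratio signal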
Target sequence (Q9QUQ5 whole entry, looked up): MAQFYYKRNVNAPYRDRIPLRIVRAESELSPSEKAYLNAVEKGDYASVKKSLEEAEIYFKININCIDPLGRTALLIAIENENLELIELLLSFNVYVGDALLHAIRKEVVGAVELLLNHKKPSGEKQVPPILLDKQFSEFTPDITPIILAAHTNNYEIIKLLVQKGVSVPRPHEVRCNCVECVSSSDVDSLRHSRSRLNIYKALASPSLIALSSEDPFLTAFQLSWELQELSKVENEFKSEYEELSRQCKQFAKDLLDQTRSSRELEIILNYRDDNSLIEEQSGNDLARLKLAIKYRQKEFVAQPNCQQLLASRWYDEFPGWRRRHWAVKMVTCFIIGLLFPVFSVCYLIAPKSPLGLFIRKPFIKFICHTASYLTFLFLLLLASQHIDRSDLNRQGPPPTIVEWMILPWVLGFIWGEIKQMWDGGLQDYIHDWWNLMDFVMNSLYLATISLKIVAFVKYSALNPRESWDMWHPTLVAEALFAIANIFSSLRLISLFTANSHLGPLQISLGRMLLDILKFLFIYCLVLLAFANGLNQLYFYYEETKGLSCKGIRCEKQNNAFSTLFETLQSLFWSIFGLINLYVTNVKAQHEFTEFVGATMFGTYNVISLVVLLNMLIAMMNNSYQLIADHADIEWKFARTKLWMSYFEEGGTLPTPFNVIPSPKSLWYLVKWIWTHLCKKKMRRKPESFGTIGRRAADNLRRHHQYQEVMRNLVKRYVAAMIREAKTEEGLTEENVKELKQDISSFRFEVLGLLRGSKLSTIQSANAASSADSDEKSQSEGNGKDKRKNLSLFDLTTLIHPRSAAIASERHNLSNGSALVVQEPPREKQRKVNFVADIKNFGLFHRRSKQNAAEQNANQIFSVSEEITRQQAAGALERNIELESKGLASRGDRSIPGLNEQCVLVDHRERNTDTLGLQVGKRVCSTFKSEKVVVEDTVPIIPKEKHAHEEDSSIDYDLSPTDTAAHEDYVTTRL
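Assay system: HEK293 cells with stable TRPC4beta plus mu-opioid receptor expression. Dosing: single dose. Measured by: Fluo4 Ca2+ flux fluorescence. Also added: DAMGO in two steps, submaximal then maximal. Read-out: B score from integrated Fluo4 fluorescence ratio.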
TRPC4 agonist = activators of mouse TRPC4 channel, primary screen, Fluo4 calcium, HEK293 TRPC4beta/mu-opioid cells | 310,000 tested, 0.49% active | Fluo4 calcium fluorescence; stronger effect = higher value | Short transient receptor potential channel 4 (Mus musculus), Q9QUQ5 | B-score at 10 µM;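 active = B-score above 5 SD of library B-scores, and initial fluorescence ratio not above library mean plus 5 SD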;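 also: positive B-score marks a calcium rise read as TRPC4 activation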
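Test system: HEK293 cells stably co-expressing mouse TRPC4beta and mu-opioid receptor | Schedule: Fluo4 dye loading 45 min at room temperature, 110 s recording | Measured by: Kinetic Fluo4 calcium fluorescence, 5 s baseline at 1 Hz | Evaluation: B score of integrated ratio | Controls: Buffer (low) and maximal DAMGO (high)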
TRPC6 activator = mouse TRPC6 channel activators, primary screen, cell-based, HEK293, membrane potential dye; HEK293-TRPC6 membrane potential dye fluorescence; stronger effect = higher value; B-score at 10 µM; 310,000 tested, 0.13% active;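 active = B-score of the integrated fluorescence ratio above library mean plus 3 SD, and starting fluorescence ratio within library mean plus 5 SD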;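 also: higher score means more depolarization so channel activation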
TRPC6 inh = mouse TRPC6 channel inhibitors, primary screen, cell-based, HEK293, membrane potential dye; Short transient receptor potential channel 6 (Mus musculus), Q61143; ACh-evoked depolarization; stronger effect = lower value; B-score at 10 µM; 310,000 tested, 1.1% active; AID 2553, 2010;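 active = B-score under library mean minus 3 SD, initial fluorescence not abnormally high, positive integrated signal ratio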;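 also: B-score derived from integrated fluorescence ratio over the kinetic read; more negative B-score means stronger inhibition of depolarization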
TRPC4 PAM = positive allosteric modulators of TRPC4, primary screen, cell-based, mouse TRPC4beta, HEK293 mu-opioid, Fluo-4 calcium. Short transient receptor potential channel 4 (Mus musculus), Q9QUQ5. DAMGO EC20, Fluo-4 Ca2+ flux; stronger effect = higher value. B-score at 10 µM. 310,000 tested, 0.42% active;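 active = B-score of calcium response area above 5 SD of library B-scores, with initial fluorescence ratio within 5 SD of library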;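 also: B-score of integrated fluorescence ratio over time as area under calcium response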
HEK293 MPD ctr = parental HEK293 membrane potential modulation, confirmation, counter-screen for TRPC6 modulator project, cell-based. shares compounds with TRPC6 inh. membrane potential dye fluorescence. membrane potential signal change, % at 10 µM. 2,400 tested, 51% active. AID 488924, 2010;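 active = membrane potential signal moves up or down beyond 5 SD from buffer-only wells, on both duplicate plates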
HEK293 MPD ctr 2 = second counter-screen for TRPC6 modulators: effect in parental HEK293 cells; shares compounds with TRPC6 inh; membrane potential dye fluorescence; after compound, maximal acetylcholine stimulation; inhibition, % at 10 µM; 2,400 tested, 14% active;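 active = membrane potential signal drops by more than 5 SD from the mean control signal, in both duplicate plates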;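 also: plate controls were acetylcholine ECmax control wells for no effect and buffer only wells for full effect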
TRPC4/MOR mod = TRPC4 modulation by TRPC6 hit compounds, confirmation, selectivity assay for TRPC6 modulator project, cell-based, HEK293 TRPC4/mu-opioid, membrane potential dye, mouse; shares compounds with TRPC6 inh; membrane potential fluorescence; percent change from control (negative = decrease, positive = increase), % at 10 µM; 2,400 tested, 69% active;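 active = membrane potential signal moved up or down beyond 5 SD of buffer control wells, in both duplicate plates, actives on both sides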;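 also: plate controls were assay buffer wells for no effect and DAMGO maximal-effect wells for full effect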
TRPC4/MOR inh 2 = second selectivity test of TRPC6 modulators against mouse TRPC4; shares compounds with TRPC6 inh; HEK293 TRPC4/mu-opioid, membrane potential dye fluorescence; stimulated with maximal-effect DAMGO; inhibition, % at 10 µM; 2,400 tested, 55% active; AID 488928;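 active = drop in membrane potential signal beyond 5 SD of the control wells in both duplicate plates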;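 also: TRPC4 counter screen for TRPC6 hits run under conditions tuned for TRPC6 not TRPC4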
TRPC6 block conf = mouse TRPC6 channel inhibitors, confirmation, HEK293 cells, membrane potential dye, duplicate. ACh-evoked depolarization. inhibition, % at 10 µM. 3,300 tested, 43% active. shares compounds with TRPC6 inh;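 active = fluorescence ratio falls more than 5 SD below the full-stimulation control mean, in both duplicate runs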;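 also: integrated fluorescence ratio of peak minus minimum over baseline after agonist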
TRPC6 act conf = mouse TRPC6 channel activators, confirmation, HEK293 cells, membrane potential dye, duplicate; shares compounds with TRPC6 inh; HEK293-TRPC6 membrane potential dye fluorescence, FDSS; activation, % at 10 µM; 2,800 tested, 11% active;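 active = ratio signal rise beyond 5 SD above unstimulated control wells' mean, seen in both duplicate runs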;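 also: plate controls were buffer EC0 wells for no effect and acetylcholine ECmax response for full effect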
* = called active by the depositor; i = inactive; x = not tested or not shown. In the library only some 2.3% were active in any assay of this set; here they are far more common.

SMILES	TRPC4 block	TRPC4 agonist	TRPC6 activator	TRPC6 inh	TRPC4 PAM	HEK293 MPD ctr	HEK293 MPD ctr 2	TRPC4/MOR mod	TRPC4/MOR inh 2	TRPC6 block conf	TRPC6 act conf
Cc1cc(NC(=O)c2cccc(S(=O)(=O)N3CCCCC3)c2)no1	i	i	i	i	i	x	x	x	x	x	x
O=C(CC1C(=O)NCCN1CC1CCCCC1)NCc1ccc(F)cc1 (configuration not stated)	i	i	i	i	i	x	x	x	x	x	x
COc1ccc(C(C(=O)NCCC(C)C)N(CCN2CCOCC2)C(=O)Cn2nnc3ccccc32)c(OC)c1 (configuration not stated)	i	i	28*	i	i	484%*	i	86%*	i	i	298%*
CCOC(=O)c1c(N)sc(-c2ccccc2)c1C	i	i	i	i	i	x	x	x	x	x	x
COc1ccc(C(=O)C2CCCN(Cc3cccc4c3OCO4)C2)cc1OC (configuration not stated)	i	i	i	i	i	x	x	x	x	x	x
CCOC(=O)c1c(N)sc2c1CCN(CCc1ccccc1)C2	i	i	i	-5.9*	i	i	i	22%*	34%*	i	i
Cc1ccc(C(=O)Nc2ccc(C(=O)N3CCCCC3)cc2)cc1	i	i	i	i	i	x	x	x	x	x	x
NS(=O)(=O)c1ccc(CNC(=O)c2cc(-c3cccnc3)nc3ccc(Br)cc23)cc1	i	i	i	i	i	x	x	x	x	x	x
O=C(Nc1ccccc1C(=O)O)c1ccc(NC(=O)c2ccc(Br)o2)cc1	i	i	17*	i	i	190%*	i	27%*	i	i	94%*
COc1ccc2nc(C)cc(N3CCOCC3)c2c1	i	i	i	-12*	i	-428%*	100%*	-60%*	67%*	76%*	i
